Source: ChEMBL document CHEMBL5724801, “EUbOPEN Chemogenomics Library - Multiplex” (2024)
“And” between values parts separate entries of the source, which are not always exact repeats. Identical values can stand only once.

System: HEK-293T
Experiment: Multiplex assay against HEK293T
Type: toxicity, cell-based
Conditions: human
In short: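 Live cells carried four stains from seeding: Hoechst33342, BioTracker Green Microtubule Cytoskeleton Dye, MitoTracker Red and Annexin V Alexa Fluor 680. They were imaged on a CQ1 microscope at 37°C and 5% CO2 after compound addition. Using CellPathfinder machine-learning gating, cells were split into Hoechst high-intensity objects or normal cells, normal cells into healthy, pyknosed or fragmented nuclei, and pyknosed cells into mitotic or apoptotic; tubulin, mitochondrial-mass and membrane-permeability phenotypes are per cents of healthy-nucleus cells.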

[1] = 12 h, 1 µM, compound concentration 1 uM
[2] = 12 h, 10 µM, compound concentration 10 uM
[3] = 24 h, 1 µM, compound concentration 1 uM
[4] = 24 h, 10 µM, compound concentration 10 uM
[5] = 48 h, 1 µM, compound concentration 1 uM
[6] = 48 h, 10 µM, compound concentration 10 uM

CN1CCN2c3ccccc3Cc3ccccc3C2C1.Cl (configuration not stated) [MIANSERIN HYDROCHLORIDE]
Population Apoptotic (%) [1]: 23% and 46% | Population Fragmented Nuclei (%) [1]: 5% and 7% | Population Healthy Nuclei (%) [1]: 79% and 77% | Population Hoechst High Intensity Objects (%) [1]: 5% and 10% | Population Membrane Permeable-Phenotype (%) [1]: 0% | Population Mitochondria Different-Phenotype (%) [1]: 36% and 63% | Population Mitotic Cells (%) [1]: 76% and 53% | Population Normal (%) [1]: 94% and 89% | Population Pyknosed Nuclei (%) [1]: 14% | Population Tubulin-Different-Phenotype (%) [1]: 21% and 17% | Total Cell Count [1]: 338 and 376 | Population Apoptotic (%) [2]: 34% and 42% | Population Fragmented Nuclei (%) [2]: 5% | Population Healthy Nuclei (%) [2]: 81% and 85% | Population Hoechst High Intensity Objects (%) [2]: 9% and 4% | Population Membrane Permeable-Phenotype (%) [2]: 1% and 0% | Population Mitochondria Different-Phenotype (%) [2]: 45% and 53% | Population Mitotic Cells (%) [2]: 65% and 57% | Population Normal (%) [2]: 90% and 95% | Population Pyknosed Nuclei (%) [2]: 13% and 8% | Population Tubulin-Different-Phenotype (%) [2]: 40% and 28% | Total Cell Count [2]: 410 and 491 | Population Apoptotic (%) [3]: 22% and 26% | Population Fragmented Nuclei (%) [3]: 9% and 10% | Population Healthy Nuclei (%) [3]: 80% | Population Hoechst High Intensity Objects (%) [3]: 1% and 8% | Population Membrane Permeable-Phenotype (%) [3]: 0% | Population Mitochondria Different-Phenotype (%) [3]: 21% and 37% | Population Mitotic Cells (%) [3]: 77% and 73% | Population Normal (%) [3]: 98% and 91% | Population Pyknosed Nuclei (%) [3]: 10% and 9% | Population Tubulin-Different-Phenotype (%) [3]: 14% and 16% | Total Cell Count [3]: 479 and 486 | Population Apoptotic (%) [4]: 24% and 32% | Population Fragmented Nuclei (%) [4]: 8% and 5% | Population Healthy Nuclei (%) [4]: 77% and 84% | Population Hoechst High Intensity Objects (%) [4]: 5% and 3% | Population Membrane Permeable-Phenotype (%) [4]: 0% | Population Mitochondria Different-Phenotype (%) [4]: 31% and 36% | Population Mitotic Cells (%) [4]: 75% and 67% | Population Normal (%) [4]: 94% and 96% | Population Pyknosed Nuclei (%) [4]: 14% and 10% | Population Tubulin-Different-Phenotype (%) [4]: 34% and 21% | Total Cell Count [4]: 486 and 612 | Population Apoptotic (%) [5]: 13% and 37% | Population Fragmented Nuclei (%) [5]: 15% and 16% | Population Healthy Nuclei (%) [5]: 77% and 78% | Population Hoechst High Intensity Objects (%) [5]: 1% and 3% | Population Membrane Permeable-Phenotype (%) [5]: 1% and 0% | Population Mitochondria Different-Phenotype (%) [5]: 15% and 18% | Population Mitotic Cells (%) [5]: 86% and 62% | Population Normal (%) [5]: 98% and 96% | Population Pyknosed Nuclei (%) [5]: 6% and 4% | Population Tubulin-Different-Phenotype (%) [5]: 9% | Total Cell Count [5]: 812 and 761 | Population Apoptotic (%) [6]: 24% and 35% | Population Fragmented Nuclei (%) [6]: 14% | Population Healthy Nuclei (%) [6]: 76% and 79% | Population Hoechst High Intensity Objects (%) [6]: 2% and 1% | Population Membrane Permeable-Phenotype (%) [6]: 0% and 1% | Population Mitochondria Different-Phenotype (%) [6]: 18% and 14% | Population Mitotic Cells (%) [6]: 75% and 64% | Population Normal (%) [6]: 97% and 98% | Population Pyknosed Nuclei (%) [6]: 8% and 6% | Population Tubulin-Different-Phenotype (%) [6]: 17% and 11% | Total Cell Count [6]: 702 and 860

CCNC1(C(N)=O)CCN(c2ncnc3c2nc(-c2ccccc2Cl)n3-c2ccc(Cl)cc2)CC1 [OTENABANT]
Population Apoptotic (%) [1]: 51% and 58% | Population Fragmented Nuclei (%) [1]: 8% | Population Healthy Nuclei (%) [1]: 80% and 76% | Population Hoechst High Intensity Objects (%) [1]: 10% and 6% | Population Membrane Permeable-Phenotype (%) [1]: 0% | Population Mitochondria Different-Phenotype (%) [1]: 48% and 66% | Population Mitotic Cells (%) [1]: 48% and 41% | Population Normal (%) [1]: 89% and 93% | Population Pyknosed Nuclei (%) [1]: 10% and 15% | Population Tubulin-Different-Phenotype (%) [1]: 52% and 44% | Total Cell Count [1]: 401 and 333 | Population Apoptotic (%) [2]: 46% and 63% | Population Fragmented Nuclei (%) [2]: 3% and 4% | Population Healthy Nuclei (%) [2]: 74% and 67% | Population Hoechst High Intensity Objects (%) [2]: 16% and 9% | Population Membrane Permeable-Phenotype (%) [2]: 0% | Population Mitochondria Different-Phenotype (%) [2]: 82% and 96% | Population Mitotic Cells (%) [2]: 53% and 36% | Population Normal (%) [2]: 83% and 90% | Population Pyknosed Nuclei (%) [2]: 22% and 27% | Population Tubulin-Different-Phenotype (%) [2]: 50% and 43% | Total Cell Count [2]: 381 and 251 | Population Apoptotic (%) [3]: 49% and 40% | Population Fragmented Nuclei (%) [3]: 8% and 12% | Population Healthy Nuclei (%) [3]: 80% and 75% | Population Hoechst High Intensity Objects (%) [3]: 5% | Population Membrane Permeable-Phenotype (%) [3]: 0% | Population Mitochondria Different-Phenotype (%) [3]: 43% and 47% | Population Mitotic Cells (%) [3]: 50% and 59% | Population Normal (%) [3]: 94% | Population Pyknosed Nuclei (%) [3]: 11% | Population Tubulin-Different-Phenotype (%) [3]: 44% and 41% | Total Cell Count [3]: 474 and 442 | Population Apoptotic (%) [4]: 40% and 64% | Population Fragmented Nuclei (%) [4]: 8% and 6% | Population Healthy Nuclei (%) [4]: 71% and 77% | Population Hoechst High Intensity Objects (%) [4]: 17% and 13% | Population Membrane Permeable-Phenotype (%) [4]: 1% and 0% | Population Mitochondria Different-Phenotype (%) [4]: 79% and 95% | Population Mitotic Cells (%) [4]: 59% and 35% | Population Normal (%) [4]: 82% and 86% | Population Pyknosed Nuclei (%) [4]: 19% and 15% | Population Tubulin-Different-Phenotype (%) [4]: 56% and 53% | Total Cell Count [4]: 452 and 283 | Population Apoptotic (%) [5]: 34% and 32% | Population Fragmented Nuclei (%) [5]: 12% and 8% | Population Healthy Nuclei (%) [5]: 78% and 82% | Population Hoechst High Intensity Objects (%) [5]: 4% | Population Membrane Permeable-Phenotype (%) [5]: 1% and 0% | Population Mitochondria Different-Phenotype (%) [5]: 29% and 30% | Population Mitotic Cells (%) [5]: 65% and 68% | Population Normal (%) [5]: 95% | Population Pyknosed Nuclei (%) [5]: 9% and 8% | Population Tubulin-Different-Phenotype (%) [5]: 30% | Total Cell Count [5]: 766 and 604 | Population Apoptotic (%) [6]: 52% and 70% | Population Fragmented Nuclei (%) [6]: 13% and 10% | Population Healthy Nuclei (%) [6]: 71% and 77% | Population Hoechst High Intensity Objects (%) [6]: 16% and 14% | Population Membrane Permeable-Phenotype (%) [6]: 2% and 0% | Population Mitochondria Different-Phenotype (%) [6]: 78% and 89% | Population Mitotic Cells (%) [6]: 47% and 29% | Population Normal (%) [6]: 83% and 85% | Population Pyknosed Nuclei (%) [6]: 15% and 12% | Population Tubulin-Different-Phenotype (%) [6]: 66% and 57% | Total Cell Count [6]: 560 and 325
